Data set [1] has as its target T1, IgG receptor FcRn large subunit p51 (Homo sapiens, UniProt P55899). Put plainly: Binding affinity to human FcRn at pH 6 by surface plasmon resonance assay. The method in brief: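 Soluble human FcRn coupled to the dextran surface of a CM5 chip; peptide dilutions flowed over the chip. The equilibrium response at each dilution was plotted against concentration and fitted to a steady-state affinity model to give Kd.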

A short description of data set [2]: Stability in presence of subtilisin assessed as intact peptide after 18 hrs. The format is ADME. Conditions: subtilisin (protease solution); read-out: Stability. The method in brief: (§1)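 Peptide dissolved in PBS at 0.3 mg/mL and treated with a 470-fold molar excess of Subtilisin Carlsberg. The fraction of intact peptide remaining was recorded.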
Data set [3] can be described thus: Stability in presence of subtilisin assessed as intact peptide after 1 hr. The format is ADME. Conditions: subtilisin (protease solution); read-out: Stability. The method in brief:
as §1

For data set [4], the target named is T1, IgG receptor FcRn large subunit p51. Put plainly: Inhibition of human IgG binding to soluble human FcRn by ELISA. The method in brief:
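Biotinylated soluble human FcRn immobilized on neutravidin plates, incubated with hIgG (3 nM, constant) and peptide at varying concentrations for 2 h at 37 °C. After washing, bound hIgG detected with peroxidase-conjugated hIgG-specific Fab fragments.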
Background: In an ELISA, binding on a coated surface is turned into a signal by an enzyme label.

T1 sequence (P55899 whole entry): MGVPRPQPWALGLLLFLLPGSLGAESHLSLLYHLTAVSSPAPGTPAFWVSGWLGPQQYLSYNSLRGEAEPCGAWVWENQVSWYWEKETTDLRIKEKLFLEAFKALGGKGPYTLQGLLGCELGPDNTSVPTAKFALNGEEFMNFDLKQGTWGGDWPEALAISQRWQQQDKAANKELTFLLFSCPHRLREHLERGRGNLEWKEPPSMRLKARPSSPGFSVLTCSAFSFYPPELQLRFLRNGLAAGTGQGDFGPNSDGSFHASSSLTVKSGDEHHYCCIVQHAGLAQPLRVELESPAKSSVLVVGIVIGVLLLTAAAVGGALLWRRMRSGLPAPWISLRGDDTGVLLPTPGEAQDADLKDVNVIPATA

By Kd is commonly meant the constant that tells how readily two partners part at equilibrium. For orientation: IC50 means the concentration that inhibits the measured activity by half. A lower IC50 goes with greater potency. On to `CC(C)C[C@H](NC(=O)CNC(=O)CNC(=O)[C@H](Cc1ccccc1)NC(=O)[C@H](Cc1cnc[nH]1)NC(=O)CNC(=O)[C@@H](NC(=O)[C@@H](NC(=O)[C@H](Cc1ccccc1)NC(=O)[C@H](CCCNC(=N)N)NC(=O)[C@@H](N)CCC(N)=O)C(C)(C)S)[C@@H](C)O)C(=O)N[C@@H](Cc1ccc(O)cc1)C(=O)N1CCC[C@H]1C(=O)N[C@@H](CS)C(=O)N[C@@H](CC(N)=O)C(=O)NCC(=O)N1CCC[C@H]1C(=O)O`, for which, in data set [1], the affinity, expressed as Kd, was 250 nM. Besides, the remaining at 18 h in data set [2] was found to be 0%. In addition, the remaining at 1 h in data set [3] was determined as 5%. Also, the IC50 in data set [4] amounted to 2000 nM.

The record behind these values is ChEMBL document CHEMBL1150419, “Structure-activity relationships of a peptide inhibitor of the human FcRn:human IgG interaction” (Bioorg Med Chem, 2008).
